Measurements published in the EternaBench riboswitch data.

Test system: MS2 coat protein
Experiment: apparent Kd, MS2 coat protein; higher = weaker binding; RNA-MaP array; FMN 200 µM where present
In short: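 Apparent Kd: the median of filtered binding-curve fits from single clusters. Designs were transcribed on Illumina sequencing-chip clusters by stalled E. coli RNA polymerase and titrated with SNAP-549-labelled MS2 coat protein from 0.7 or 1.5 nM, doubling to 3 µM, in 100 mM Tris-HCl pH 7.5, 80 mM KCl, 4 mM MgCl2, BSA, DTT, yeast tRNA and Tween-20. Each series ran without and then with constant ligand, and green signal was normalised to red-channel RNA signal and control-cluster median Fmax.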

[1] = designed as: ON switch for flavin mononucleotide, no ligand
[2] = ligand present: flavin mononucleotide, designed as: ON switch for flavin mononucleotide
[3] = designed as: OFF switch for flavin mononucleotide, no ligand
[4] = ligand present: flavin mononucleotide, designed as: OFF switch for flavin mononucleotide

Sequence	apparent Kd [1]	apparent Kd [2]	apparent Kd [3]	apparent Kd [4]
GGCUAACGGGCUAACAUGAGGAUCACCCAUGUGGACUCAUGGUAGGAUAUGCUGUACAAAGUACAGCAGAAGGGCCGGUGAGCC	128 nM	978 nM		
UGUGUAGAGGUGAAGCGAAUUACUGAGGAUAUGACAUGAGGAUCACCCAUGUACACAUCGUCAGGUCAGAAGGCAGUGGUUCUU			7.2 nM	21.1 nM
CGUUAUUCAGGAUAUGGCGUGUUAUACAUGAGGAUCACCCAUGUAGAUCCUGGUUAGGCCUCAGAAGGGAAUGUUC			43.7 nM	37.8 nM
UGCAUGUGAGGAUAUGUGUACUGUCUUUUGUUUAGAUGUACACAGAAGGCACAUGAGGAUCACCCAUGUAGUAC			126 nM	27.8 nM
AGUAAGAUGCAGAAGGUGUCAGCUAGUGCUACGACAUGAGGAUCACCCAUGUACUAGAAACAGUACAAGGAUAUGCAUCUUACA	56.8 nM	8.32 nM		
GUUUGGAGUGGAGGAUAUGCGGACGAACGAUAAGCAGAAGGCCACAUGAGGAUCACCCAUGUCGGCUGUGCCGGGUGGUUGACG			41.6 nM	50.8 nM
GGAUAGUGAGGAUAUGCAUACGGUGUAAGUCCCAGAUCGAAACAUGAGGAUCACCCAUGUAGAAGGCGCAAAAC			23.6 nM	75.5 nM
GCUCUUGUCAAGAAGGGCUCGCGGUACGCUGCAGCAGGAUAUUGACAUGAGGAUCACCCAUGUCGACCGGAACAUCUUUGAGGG			13.3 nM	134 nM
GCGUCGUCGACUGAUAACAAGCCUAGAAGGCGGACAUGAGGAUCACCCAUGUCUGAUCCUCGGCCCGAGGAUAUAGGUUAAUGG			28.6 nM	13.4 nM
GUUUUUCCUCAUGUACAUGAGGAACAUGAGGAUCACCCAUGUAGAAGGAAUUUUUUUAAGUUUAGUUAGGAUAUACAUAUAUUG			106 nM	71.5 nM
UGAGCCUCGUGAGGAUAUACAUGAGGAUCACCCAUGUAAUAAAGUGAACGGAGGAAACUCCGAAUGUAGAAGGUACGAGGCUCA			10.1 nM	44.2 nM
UAUGUAUUCGUAGGAUAUCCGUUAAAACCAUGUGGAGAAGGACGAACAUGAGGAUCACCCAUGUAUCAUGGUGUAGACAAUUUU			55.5 nM	321 nM
UAUAUAUAGUAAGGAUAUGUAUAUAAUUUAUAAACAGAAGGUACUGACAUGAGGAUCACCCAUGUUUUAGUGUGGGCAUGUAGA			72.8 nM	141 nM
GUAGCAUGCCAAGGAUAUUCAUAUAGUAGGCAAACAUGAGGAUCACCCAUGUAGUGAGAGCCCUGGGAGAAGGUGGGAUGCUAC	17.9 nM	16.1 nM		
UGGUACAUCGGAGGAUAUCGUGUGUAAACAUGAGGAUCACCCAUGUCGUACGAGAGUACGGAGAUCGAGAAGGCCGAUGUACCU	16.4 nM	15.1 nM		
CCUCCGUAUGAGGAUAUCGUCCAGGAAACUGGACGAGAAGGCAUGACAUGAGGAUCACCCAUGUUAAAGUGAUG			21.4 nM	58.4 nM
AAAACAUGAGGAUCACCCAUGUAAAUAUCGGUUAAUUGUUGUGAGGAUAUACUAAAUUUUAAGAAGUAGAAGGCACUGGGUACA		23.9 nM		
GUGAGACAUGAGGAUCACCCAUGUCAGGAUAUGAUACUAUGUACUUCGGUACAUAGUAUCAGAAGGGACAGUGA			53.6 nM	66.7 nM
AUUAAUCAGCAGGAUAUAAGUAUCUGAUGGUGGUUAGAAGGGCUGACAUGAGGAUCACCCAUGUGCUCUUCGUG			11.4 nM	13.8 nM

Sequence	apparent Kd [1]	apparent Kd [2]	apparent Kd [3]	apparent Kd [4]
UAAUUAAAUGUGAGGAUAUGCUGGUCCUUGGAUCAGCAGAAGGCACAUGAGGAUCACCCAUGUAAUUUAUUUAU			75.2 nM	285 nM
AGGUGACAUGAGGAUCACCCAUGUCAGGAUAUAUACACUGGCGACGUGACGUCGGCAGAUAGAAGGGACAAAGU			17.2 nM	20 nM
AGUAUCACAGGAUAUACAUGAGUGAAAAAAGUAAAUCCACUACAUGAGGAUCACCCAUGUAGAAGGGUGAUACA			65.7 nM	57.9 nM
CAGGAUAGAGGAUAUACAUAGAUACAGAUUCGUGUGAUCCUACAUGAGGAUCACCCAUGUAGAAGGCUAUCCUG			213 nM	15.9 nM
ACGUAUCUAGGAUAUACGCUGGGUACUAUUCUCAAGUCAAGACAUGAGGAUCACCCAUGUAGAAGGAGAAGCAA			41 nM	98.4 nM
GGUCGUCACAUAUACAUGAGGAUCACCCAUGUCAAAAGACAUGAGGAUAUGGAUAAUAAUAUAAACCAGAAGGCAUGGACGACC	961 nM	59.6 nM		
UUAAAUCAUGUAGGAUAUGCAUGGCGAAGCUACGCAGAAGGACAUGAGGAUCACCCAUGUUCGAGCUACCGAGUUCGGUGGCAA			21.9 nM	122 nM
UUGGACGUCGUAGGAUAUGUAGGAUAUUCCUACAUGAGGAUCACCCAUGUUGACAUGGAAGAAGGACAGACGGACGAUGUCCAU	337 nM	8.52 nM		
CUGGUGUCAGGAUAUGCAUAGCAGUGACCGAAACCCGGUCAGCAGAAGGGACAUGAGGAUCACCCAUGUUAAUA			23 nM	64.1 nM
AAAAGGUCAGGAUAUGCCCUCCUGGUGGAAAAGCCUGGUGGGCAGAAGGGACAUGAGGAUCACCCAUGUAAAAA			60.8 nM	81.8 nM
UUUUUUUUAGUAAGGAUAUGAUGCAGGAAACUGCGUCAGAAGGUACAUGAGGAUCACCCAUGUUAAUUUUUUUU			17.2 nM	22.4 nM
GUGUAGAUAGGAUAUACGUGAGUCUAGCGAAGCUAGAUUCUACAUGAGGAUCACCCAUGUAGAAGGGUCUACAC			16.1 nM	18.6 nM
AGAGACCUCACAGGAUAUGCUGGACUUUGUCCAGCAGAAGGGUGAAAACAUGAGGAUCACCCAUGUAUGGUCUCCAAAUUUAAG	182 nM	13.5 nM		
UAUGUGUCAGGAUAUUAAUUAUUGGAGAAUGUGACGAUGAUUAAGAAGGGACAUGAGGAUCACCCAUGUUCAUC			20.4 nM	33.6 nM
AGCUAGUCAGGAUAUACAAACAUGUCGAGAGACGUGAAGGGACAUGAGGAUCACCCAUGUAGAAGGGACUAGCA			59 nM	234 nM
UAUAUUUAUGUAGGAUAUGGUAUAUAAAAUAUACCAGAAGGACAUGAGGAUCACCCAUGUAUGAAAUUCCAUAAUUACCGUGUA			9.98 nM	11.3 nM
AAGAAGUGAGGAUAUACGCGAACAAAAAAAAAAAAGAAAGCGUAGAAGGCACAUGAGGAUCACCCAUGUCAAAA			26.1 nM	27.3 nM
AGCGAGAUAGGCAAGGAUAUGCUGGGUUUCACAUGAGGAUCACCCAUGUCAUAGGUAAUGUCCGAGCAGAAGGUGCAUUCUCUUU	171 nM	21.7 nM		
AAGGAUAGAGGAUAUACAUAGAUACAGAUUCAUGUAGACCUACAUGAGGAUCACCCAUGUAGAAGGCUAUCCUA			19.2 nM	113 nM

Sequence	apparent Kd [1]	apparent Kd [2]	apparent Kd [3]	apparent Kd [4]
CAGGUAGACUGAGGAUAUACAUUAAACAGCUAGUCUAUCUAGCUGGUCACAUGAGGAUCACCCAUGUAGAAGGCAGUCUGCCUG			24.6 nM	65.4 nM
UGGAUCAUCGGAGGAUAUCAUGUGUAAACAUGAGGAUCACCCAUGUCGUACGAGAGUACGGAGAUUGAGAAGGCCGAUGAUCCU	85.4 nM	16.4 nM		
UGAUAACAUGUAGGAUAUCCAGCAUUGACCAUCGGAGAAGGACAUGAGGAUCACCCAUGUACCGAUACAAUGGGAUAAGGGAAU			16.1 nM	18.6 nM
UAUUUACGAGGAUAUCGUUUUUUUCACAUGAGGAUCACCCAUGUUGUUUAUGUUGCGUUGCGAGAAGGCGUUUGUU			31.1 nM	23 nM
GUAUGUUAUGAGGAUAUCGGUGAACAUACACAUCGAGAAGGCAUGACAUGAGGAUCACCCAUGUCAAGGAUGAC			27.4 nM	57.8 nM
AUCCUGCGAGGAUAUACAUAAUUUUUUUCAUUUGGUUGCGAACAUGAGGAUCACCCAUGUAGAAGGUGCUUCAC			66.7 nM	62.5 nM
UGACGGAGCAGAGGAUAUACAUGAGGAUCACCCAUGUAAAUGAAAGAUAGCAGCAAAGCUGCAAUGUAGAAGGCUGCUCCGUCA			29.8 nM	84.9 nM
UUACAGCAAGGAUAUACGGGCUGUGCUUUUCAUUUCUUACAACAUGAGGAUCACCCAUGUAGAAGGUGCAACUU			34.8 nM	63.3 nM
GCUGGGUCAGGAUAUACGAGAUCGAAAGAUCGAAGAUCCGUACAUGAGGAUCACCCAUGUAGAAGGGACUGGGC			21.4 nM	44.7 nM
UUGGACGUCGUAGGAUAUGUAGGAUAUUCCUACAUGAGGAUCACCCAUGUUGACUUGGAAGAAGGACAGAAGGACGAUGUCCAU	22 nM	4.06 nM		
UAUAUAUAGUAAGGAUAUGUAUAUAUUCUAUAAACAGAAGGUACUGACAUGAGGAUCACCCAUGUUUUAGUGUGGGCAUGUAGA			33.9 nM	30.5 nM
GCCAUCGCAUGAGGAUAUGGACAGCUUUGCUGUCCAGAAGGCAUGUCAAUAGACAUGAGGAUCACCCAUGUAGUUAAGAUGGCA	771 nM	52.2 nM		
UAAACAUGAGGAUCACCCAUGUUAUGAUCGGUUGAUGAAAGUGAGGAUAUACUUAAUUUUAUGGAGUAGAAGGCACUGGGUUCU	23.1 nM	28.6 nM		
ACAUAAAUUCGAGGAUAUCGGUGAUAUAAUUUACGAGAAGGCGAUAAAUGUUAUAAACUUAUAGACAUGAGGAUCACCCAUGUA	35.1 nM	32.5 nM		
GCUAGUAUUGCAGGAUAUUGAGAAUAAUUAUUACAAGAAGGGCAUAACAUGAGGAUCACCCAUGUAUUCCUUAGUGAUACUAGC			6.24 nM	6.07 nM
AAAACAUGAGGAUCACCCAUGUAAAGAACGGUUAAUAAAUGUGAGGAUAUACUAAAAUUUACGUAGUAGAAGGCACUGGGUACA	20.8 nM	25.1 nM		
GACUUGCGCACAGGAUAUCCACGGAGCGGACGUGGAGAAGGGUGACAUGAGGAUCACCCAUGUACGUAAGUCUGGAUCACUCCC	108 nM	33.1 nM		
UGUAUGGACAGAGGAUAUACGUGCUAGAGAUACUAGCUAAUAAUCCUUACAUGAGGAUCACCCAUGUAGAAGGCUGUCCAUACU			20.5 nM	45.6 nM
